From PubChem
This is one part of a sample in which hits are shown more often than they occur.
HCT116 bCat-KO: beta-catenin-lacking colon tumor cell growth suppression; viability, % at 10 µM; HCT116 beta-catenin knockout viability, CellTiter-Glo, 60 h; hits give low values; 140,000 compounds, 1.5% hits;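 active = viability at or under a set limit, the compound median less 4 SD, cut at about 6% in these data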;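 note: 0% = Hyamine 1622 control at 20 µM and 100% = untreated cell control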
H69AR inhibit: growth inhibitors of human H69AR lung tumor cells | H69AR lung tumor viability, ATP luminescence, 72 h; hits give low values | viability, % at 10 µM | 85,000 compounds, 6% hits | AID 598;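 active = viability at or below 40%; inactive = viability above 40%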;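 note: multidrug resistant small cell line overexpressing MRP-1 efflux transporter; 100% = mean luminescence of untreated control wells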
Lung fibro prol: blocks proliferation of human lung fibroblasts; viability, % at 10 µM; AID 719; 85,000 compounds, 1.1% hits; LL 47 human lung fibroblast viability, ATP luminescence; hits give low values;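 active = viability at or below 50% in the single dose screen; inactive = viability above 50%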;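 note: compound exposure lasted 72 h before the ATP readout; 100% = median luminescence of untreated cell-only wells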
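Benchmarks: Cell-only wells, no compound | Test system: LL 47 human lung fibroblasts, passage 12 or lower | Input: 1,150 cells/well | Measured by: CellTiter-Glo luminescence measuring cellular ATP | Medium: IMEM, 15% FBS supplement | Schedule: Overnight attachment after seeding, then 72 h compound exposure at 37 °C | Doses: Compound addition at 0.1% DMSO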
HCT116 PTEN-null: growth suppressors of cells with PTEN tumor suppressor deletion | 140,000 compounds, 1.2% hits | viability, % at 10 µM | HCT116 PTEN-null viability, CellTiter-Glo, 60 h; hits give low values;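 active = viability at or below a set limit, 4 SD under the median of all tested compounds, cut at about 3.7% in these data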;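 note: PTEN knockout HCT116 line with beta catenin targeted HCT116 as companion control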
HUVEC inhibit: blocks proliferation of human endothelial cells; HUVEC proliferation, CellTiter-Glo luminescence, 72 h; hits give low values; viability, % at 10 µM (by protocol); 86,000 compounds, 1.1% hits; AID 648;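 active = viability at or below 30%; inactive = viability above 30%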;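 note: 100% = median luminescence of DMSO-only cell control wells on each plate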
An asterisk follows results filed as active; / = no result given.

SMILES	HCT116 bCat-KO	H69AR inhibit	Lung fibro prol	HCT116 PTEN-null	HUVEC inhibit
COc1ccc(Cl)cc1N1CCN(CCNC(=O)Nc2ccccc2C)CC1	55	19*	75	50	5.3*
CCn1cc(C(=O)NCc2ccccn2)c(=O)c2cc(F)c(N3CCN(C)CC3)cc21	86	72	102	92	100
Cc1ccc(C2CC(C(F)F)n3ncc(C(=O)Nc4c(C)nn(Cc5c(F)cccc5Cl)c4C)c3N2)cc1 (stereo not drawn)	58	91	86	69	82
COc1ccc(OCCC(=O)OCC(=O)Nc2ccc(Br)cc2)cc1	92	/	/	89	/
COc1ccc2cc(CN(Cc3ccco3)Cc3nnnn3C3CCCCC3)c(=O)[nH]c2c1	85	47	91	78	98
CC1(C)Cc2ccccc2C(NNC(=O)c2ccccn2)=N1	9	30*	46*	6	85
COc1cc2cc(CN(CCO)S(=O)(=O)c3ccccc3)c(=O)[nH]c2cc1OC	101	80	100	103	93
O=c1[nH]c(SCc2nc3ccccc3n2Cc2ccccc2)nc2ccccc12	2.1*	/	/	2.7*	/
Oc1ccc(N=Nc2c(O)ccc3ccccc23)cc1	47	/	/	47	/
CCc1ccccc1N(CC(=O)N/N=C/c1ccc(OC(=O)OC)c(OC)c1)S(C)(=O)=O	101	/	/	93	/
CC(C)(C)C(=O)Cn1c(=N)n(Cc2ccccc2Cl)c2ccccc21	87	73	95	88	116
O=C(CC1(O)C(=O)N(C/C=C/c2ccccc2)c2ccccc21)c1ccccn1 (stereo not drawn)	13	24*	57	10	34
O=C(CNC(=O)c1ccc(Br)o1)Nc1cccc(-c2cnc3ccccc3n2)c1	81	25*	98	85	83
O=C(CSc1nnc2scc(-c3ccccc3)n12)Nc1nsc(-c2ccccc2)n1	73	38*	110	62	87
CCCCN(C)CC(O)Cn1cc(/C=C/C(=O)c2cccs2)c2ccccc21 (stereo not drawn)	1.6*	/	/	1.6*	/
O=C(Oc1ccc(OC(=O)c2ccco2)c(S(=O)(=O)c2ccc(Cl)cc2)c1)c1ccco1	85	/	/	88	/
CCn1c(=O)c(C(=O)Nc2cnccn2)c(O)c2ccccc21	/	92	94	/	112
CCCCN(CC)S(=O)(=O)c1ccc(C(=O)N=c2sc3cc(NC(C)=O)ccc3n2C)cc1	0.6*	/	/	0.7*	/
CCN(Cc1ccccc1)S(=O)(=O)c1ccc(S(=O)(=O)N(Cc2ccccn2)Cc2ccco2)cc1	73	22*	102	66	70
Cn1c(=O)c(C(=O)Nc2cnccn2)c(O)c2ccccc21	/	0.6*	104	/	98
COc1ccccc1NC(=O)COc1ccc(/C=N/NC(=O)CSCc2cc(C)cc(C)c2)cc1	90	/	/	92	/
COc1ccc(Cn2nnnc2CN(Cc2cc3cc(C)ccc3[nH]c2=O)C2CCCC2)cc1	66	51	89	54	78
COCCn1c(=S)[nH]c2cc(C(=O)N3CCN(c4ccc(F)cc4)CC3)ccc2c1=O	89	35*	92	83	91
COCCCN(C(=O)c1ccco1)c1nc(-c2cc(OC)ccc2OC)cs1	59	70	100	75	88
COc1ccc(NC(=O)Cn2nnc(C(=O)NCc3ccccc3)c2N)cc1Cl	54	28*	94	62	70
SMILES	HCT116 bCat-KO	H69AR inhibit	Lung fibro prol	HCT116 PTEN-null	HUVEC inhibit
O=C1c2cc([N+](=O)[O-])cc3cc([N+](=O)[O-])cc(c23)C(=O)N1c1ccccn1	15	/	/	6	/
COc1ccc(Cl)cc1NC(=O)Cn1c(=O)n2nc(C)nc2c2ccccc21	93	0.9*	103	88	93
O=C1c2ccccc2C(=O)c2c1oc(C(F)(F)F)c2C(=O)c1ccccc1	2.0*	0.7*	3.1*	1.8*	3.5*
O=C(Nc1ccc(CN2CCOCC2)cc1)c1ccc(-c2cccc(Cl)c2)o1	1.9*	31*	71	4	45
c1cnc2c(c1)ccc1cccnc12	6.0*	/	/	5	/
CC(=O)CS(=O)(=O)c1ccc(Oc2ccc(S(=O)(=O)CC(C)=O)cc2)cc1	93	86	99	93	104
Cn1c(=O)c2c(nc(CN3CCN(c4ccccc4)CC3)n2Cc2ccccc2Cl)n(C)c1=O	71	24*	84	52	75
O=C(CCc1ccccc1)Nc1ccc(Cl)cn1	22	30*	57	23	53
CCOc1ccccc1N(CC(=O)Nc1ccc(S(=O)(=O)N2CCOCC2)cc1)S(=O)(=O)c1ccccc1	73	/	/	66	/
c1ccc(-n2ncc3c(NCCCN4CCOCC4)ncnc32)cc1	93	84	106	88	95
